Reference: ChEMBL document CHEMBL1765063, “Synthesis and anti-melanogenic activity of hydroxyphenyl benzyl ether analogues” (Bioorg Med Chem, 2011)

Key:
[1] = biological target: T1, Tyrosinase (Mus musculus) (UniProt P11344); experiment: Inhibition of tyrosinase activity in alpha-MSH-stimulated mouse B16 cells at 100 uM using L-tyrosine as substrate; format: cell-based
T1 sequence (whole entry): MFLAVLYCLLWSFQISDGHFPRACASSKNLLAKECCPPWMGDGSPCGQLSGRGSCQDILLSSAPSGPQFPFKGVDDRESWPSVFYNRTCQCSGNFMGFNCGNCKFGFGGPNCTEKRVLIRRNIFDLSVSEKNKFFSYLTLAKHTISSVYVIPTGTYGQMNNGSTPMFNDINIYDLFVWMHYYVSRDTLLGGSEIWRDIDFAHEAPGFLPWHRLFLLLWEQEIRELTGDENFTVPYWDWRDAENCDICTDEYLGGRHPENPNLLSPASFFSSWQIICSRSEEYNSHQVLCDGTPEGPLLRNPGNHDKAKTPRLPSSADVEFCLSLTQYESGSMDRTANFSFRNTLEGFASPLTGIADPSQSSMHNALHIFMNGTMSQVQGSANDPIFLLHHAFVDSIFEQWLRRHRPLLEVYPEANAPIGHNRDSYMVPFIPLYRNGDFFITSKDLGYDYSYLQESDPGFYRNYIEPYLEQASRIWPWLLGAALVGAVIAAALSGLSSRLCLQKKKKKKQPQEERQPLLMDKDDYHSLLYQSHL
In short: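 Enzyme source: B16 cells stimulated 48 h with 10 nM α-MSH, sonicated on ice and centrifuged. Supernatant dialysed against 50 mM sodium phosphate, pH 6.8. Compound preincubated with the cell-free enzyme, then 5 mM L-tyrosine added as substrate. Initial rate of dopachrome formation followed at 475 nm. One unit converts 1 nmol L-tyrosine per min.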

B16 [2] = experiment: Inhibition of alpha-MSH-induced melanin synthesis in mouse B16 cells grown in a 5% CO2-95% air atmosphere at 10 uM after 3 days; format: functional; details: B16, 72 h
In short: (§1)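 Mouse B16 melanoma cells seeded at 2.5×10^3 per well in DMEM with 10% FBS and grown 1 day at 37 °C. α-MSH was added together with compound at various concentrations, then cells were incubated 3 days at 37 °C. Absorbance at 405 nm was read against a synthetic melanin standard curve (melanin dissolved in 0.85 N KOH). IC50 is the mean of triplicate determinations.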

B16 [3] = experiment: Inhibition of alpha-MSH-induced melanin synthesis in mouse B16 cells grown in a 5% CO2-95% air atmosphere after 3 days; format: functional, cell-based; details: B16, 72 h; in short: as §1
[4] = system: Radical scavenging activity; experiment: Antioxidant activity assessed as DPPH free radical scavenging activity at 100 uM after 30 mins; format: functional
In short: (§2)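 Compounds in ethanol mixed 1:1 by volume with 200 µM DPPH stock (stock concentration). Shaken 30 min at room temperature, absorbance read at 517 nm. Percent scavenging taken against DPPH without compound, blank-corrected. Screening done at 100 µM final. […] Triplicate runs, vitamin C as positive control.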

Tyrosinase = biological target: T2, Tyrosinase (Mus musculus, UniProt P11344); experiment: Inhibition of tyrosinase activity in alpha-MSH-stimulated mouse B16 cells using L-tyrosine as substrate; format: cell-based
T2 sequence (P11344 whole entry): T1 sequence (whole entry)
In short: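 Enzyme source: B16 cells stimulated 48 h with 10 nM α-MSH, sonicated on ice and centrifuged. Supernatant dialysed against 50 mM sodium phosphate, pH 6.8. Compound preincubated with the cell-free enzyme, then 5 mM L-tyrosine added as substrate. One unit converts 1 nmol L-tyrosine per min.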

[5] = system: Radical scavenging activity; experiment: Antioxidant activity assessed as DPPH free radical scavenging activity after 30 mins; format: functional; in short: as §2

SMILES | inhibition [1] [%] | inhibition at 10 µM (B16 [2]) [%] | IC50 (B16 [3]) [µM] | inhibition [4] [%] | IC50 (Tyrosinase) [µM] | EC50 [5] [µM]
Oc1ccc(OCc2ccc(Cl)c(Cl)c2)cc1 | 9.5 | 87 | 1.87 | 33.2 |  | 
Oc1cc(O)cc(OCc2ccc(F)cc2)c1 | 55.5 | 14 |  | 46.6 | 90 | 140
COc1cc(COc2ccc(O)cc2)cc(OC)c1 | 0 | > 100 | 1.93 | 54.1 |  | 76.3
Oc1cc(OCc2ccc(F)cc2)cc(OCc2ccc(F)cc2)c1 | 5.5 | 12 |  | 21.2 |  | 
Oc1ccc(OCc2cccc(Cl)c2)cc1 | 1 | 78 | 1.83 | 54.7 |  | 76.8
OC[C@H]1O[C@@H](Oc2ccc(O)cc2)[C@H](O)[C@@H](O)[C@@H]1O [ARBUTIN] |  |  | 99 |  |  | 
Oc1cc(O)cc(OCc2ccc(Cl)c(Cl)c2)c1 | 66 | 15 |  | 37.3 | 66.4 | 
Oc1cc(OCc2ccc(Cl)c(Cl)c2)cc(OCc2ccc(Cl)c(Cl)c2)c1 | 0 | 4 |  | 17 |  | 
Oc1cc(O)cc(OCc2cccc(Cl)c2)c1 | 70.5 | 18 |  | 49 | 54.7 | 119
Oc1ccc(OCc2ccccc2Cl)cc1 | 0 | 55 |  | 46.5 |  | 113
O=C1O[C@H]([C@@H](O)CO)C(O)=C1O [ASCORBIC ACID] |  |  |  | 93.9 |  | 26.2
CC(=O)Oc1cc(O)cc(OCc2ccc(Cl)c(Cl)c2)c1 |  |  |  | 8 |  | 
Oc1cc(O)cc(OCc2ccccc2Cl)c1 | 45.5 | 11 |  | 42.8 |  | 165
COc1cc(COc2cc(O)cc(O)c2)cc(OC)c1 | 27.5 | 19 |  | 46.8 |  | 129
Oc1cc(OCc2cccc(Cl)c2)cc(OCc2cccc(Cl)c2)c1 | 1.5 | 21 |  | 22.1 |  | 
Oc1ccc(OCc2ccc(F)cc2)cc1 | 1.5 | 42 |  | 48.2 |  | 102
COc1cc(COc2cc(O)cc(OC(C)=O)c2)cc(OC)c1 |  |  |  | 1.7 |  | 
COc1cc(COc2cc(O)cc(OCc3cc(OC)cc(OC)c3)c2)cc(OC)c1 | 0 | 6 |  | 27.4 |  | 
Oc1cc(OCc2ccccc2Cl)cc(OCc2ccccc2Cl)c1 | 3.5 | 33 |  | 15.6 |  | 
